ChEMBL document CHEMBL4834426, “Antimalarial Benzimidazole Derivatives Incorporating Phenolic Mannich Base Side Chains Inhibit Microtubule and Hemozoin Formation: Structure-Activity Relationship and In Vivo Oral Efficacy Studies” (J Med Chem, 2021)
Active and inactive are the calls of the source. The calls are words filed in the database; no cut-off is given here.

Experiments:
[1] = Metabolic stability in human liver microsomes assessed as compound remaining at 1 uM incubated for 30 mins by LC-MS/MS analysis; format: ADME, Microsome; settings: read-out: Stabilty
How it was run: (§1)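 Single-point design: 1 μM compound with 0.4 mg/mL liver microsomes in 0.1 M phosphate buffer pH 7.4 for 30 min. Quenched with ice-cold acetonitrile containing carbamazepine internal standard, centrifuged, analyzed by LC−MS/MS. Percent remaining from internal-standard-corrected peak areas at 30 min versus 0 min. Propranolol, midazolam and MMV390048 as controls.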

[2] = Metabolic stability in mouse liver microsomes assessed as compound remaining at 1 uM incubated for 30 mins by LC-MS/MS analysis; format: ADME, Microsome; settings: read-out: Stabilty; how it was run: as §1
[3] = Kinetic solubility of the compound in pH 6.5 incubated for 24 hrs by HPLC-DAD analysis; format: physicochemical; settings: buffer, read-out: Kinetic_solubility
How it was run: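 Miniaturized shake-flask method. 10 mM DMSO stock dried down, phosphate buffer pH 6.5 added, shaken 24 h at 25 °C. Centrifuged 3500g for 15 min; supernatant analyzed by HPLC-DAD against 10−220 μM DMSO calibration curve. Reserpine, hydrocortisone and MMV390048 as controls.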

Plasmodium falciparum [4] = test: Antimalarial activity against asexual blood stage drug-sensitive Plasmodium falciparum NF54 infected in erythrocytes assessed as reduction in parasitemia incubated up to 72 hrs by [3H]hypoxanthine incorporation assay; format: functional, organism-based
How it was run: (§2)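 [³H]-Hypoxanthine incorporation assay (modified) on asexual blood-stage P. falciparum in vitro. IC₅₀ values are means of ≥2 independent experiments.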

[5] = Half life in Balb/c mouse at 10 mg/kg, po measured up to 24 hrs by LC-MS/MS analysis; format: ADME, organism-based; settings: in vivo
How it was run: (§3)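 Male Balb/c mice, not fasted, food and water ad libitum; single oral dose. Tail-vein blood into heparinized tubes at 0.5, 1, 3, 5, 7, 9 and 24 h, stored at −80 °C. Whole blood protein-precipitated with acetonitrile containing internal standard, analyzed by LC−MS/MS (LOQ 2 ng/mL). Parameters by noncompartmental analysis with curve stripping. Mean of three mice per point.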

[6] = Metabolic stability in rat liver microsomes assessed as compound remaining at 1 uM incubated for 30 mins by LC-MS/MS analysis; format: ADME, Microsome; settings: read-out: Stabilty; how it was run: as §1
[7] = Selectivity index, ratio of IC50 for Cytotoxicity against CHO cells assessed as inhibition of cell viability by MTT assay to IC50 for antimalarial activity against asexual blood stage Plasmodium falciparum NF54 assessed as reduction in parasitemia incubated up to 72 hrs by [3H]hypoxanthine incorporation assay; format: toxicity, cell-based; settings: hamster, read-out: Selectivity Index
How it was run: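 Selectivity index is IC₅₀(CHO)/IC₅₀(NF54). […] IC₅₀ came from nonlinear dose-response fitting. Parasite IC₅₀ came from the [³H]-hypoxanthine assay.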

[8] = Volume of distribution at steady state in Balb/c mouse at 3 mg/kg, iv measured up to 24 hrs by LC-MS/MS analysis; format: ADME, organism-based; settings: in vivo, read-out: Vdss
How it was run: (§4)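 Intravenous dosing in male Balb/c mice, fed ad libitum. Tail-vein blood sampled into heparinized tubes at 0.17, 0.5, 1, 3, 5, 7, 9 and 24 h, frozen at −80 °C. Blood extracted by acetonitrile protein precipitation with internal standard; LC−MS/MS quantitation, LOQ 2 ng/mL. Noncompartmental analysis based on curve stripping.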

[9] = system: Plasmodium falciparum NF54; test: Inhibition of tubulin polymerization in asexual blood stage Plasmodium falciparum NF54 at 600 nM incubated for 24 hrs by tubulin tracker Oregon Green staining method
How it was run: (§5)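 Treatment at 600 nM for asexual parasites (~1% parasitemia, 5% hematocrit, sorbitol-synchronized rings) or 2400 nM for early gametocytes (~2% gametocytemia, 2% hematocrit, 20% I/60% II/20% III). 24 h at 37 °C, 90% N₂/5% CO₂/5% O₂, DMSO <0.1%. Stained with 250 nM Tubulin Tracker Oregon Green 488 for 30 min and Hoechst (100 nM) for 10 min. PBS-washed, imaged live by confocal microscopy. Colchicine (20 μM) positive control.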

[10] = system: Plasmodium falciparum NF54; test: Inhibition of tubulin polymerization in asexual stage (I) Plasmodium falciparum NF54 early gametocytes at 2400 nM incubated for 24 hrs by tubulin tracker Oregon Green staining method; how it was run: as §5
[11] = Oral bioavailability in Balb/c mouse at 10 mg/kg measured up to 24 hrs by LC-MS/MS analysis; format: ADME, organism-based; settings: in vivo; how it was run: as §3
[12] = system: Plasmodium falciparum NF54; test: Inhibition of tubulin polymerization in […] Plasmodium falciparum NF54 early gametocytes at 2400 nM incubated for 24 hrs by tubulin tracker Oregon Green staining method; how it was run: as §5
CHO = test: Cytotoxicity against CHO cells assessed as inhibition of cell viability by MTT assay; format: cell-based; settings: Cricetulus griseus
Plasmodium falciparum [13] = test: Antiplasmodial activity against […] Plasmodium falciparum NF54 late gametocytes transfected with GFP-Luc […] incubated for 48 hrs by microscopy based luciferase reporter gene assay relative to control; format: functional, organism-based; settings: NF54, 48 h
How it was run: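 Transgenic NF54-Pfs16-GFP-Luc gametocytes, read by luciferase reporter. Early assays were set up on day 5 (50% stage II/50% stage III) and late assays on day 10 (40% stage IV/60% stage V). Luciferin was added to lysates at room temperature and bioluminescence read. Methylene blue (5 μM) was the reference. Single-point screens at 1 and 5 μM used n=1 in technical triplicate. IC₅₀ came from a normalized nonlinear fit, n≥3 in triplicate.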

[14] = AUC (0 to t) in Balb/c mouse at 10 mg/kg, po measured up to 24 hrs by LC-MS/MS analysis; format: ADME, organism-based; parameters: dose 10 mg/kg, time <=24; settings: in vivo; how it was run: as §3
[15] = Tmax in Balb/c mouse at 10 mg/kg, po measured up to 24 hrs by LC-MS/MS analysis; format: ADME, organism-based; settings: in vivo; how it was run: as §3
Plasmodium falciparum [16] = test: Antiplasmodial activity against […] Plasmodium falciparum NF54 late gametocytes transfected with GFP-Luc […] at 5 uM incubated for 48 hrs by microscopy based luciferase reporter gene assay relative to control; format: functional
How it was run: (§6)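 NF54-Pfs16-GFP-Luc gametocytes, assays set up day 5 (early, stage II/III) or day 10 (late, stage IV/V). Culture at 2−3% gametocytemia, 1.5% hematocrit, 48 h drug exposure at 37 °C under 90% N₂/5% O₂/5% CO₂. Lysates mixed with luciferin; bioluminescence read with 10 s integration. Dual-point: one biological repeat in technical triplicate. Methylene blue (5 μM) reference.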

Plasmodium falciparum [17] = test: Antimalarial activity against asexual blood stage multi drug-resistant Plasmodium falciparum K1 infected in erythrocytes assessed as reduction in parasitemia incubated up to 72 hrs by [3H]hypoxanthine incorporation assay; format: functional, organism-based; how it was run: as §2
[18] = system: Plasmodium falciparum NF54; test: Inhibition of tubulin polymerization in asexual stage (II) Plasmodium falciparum NF54 early gametocytes at 2400 nM incubated for 24 hrs by tubulin tracker Oregon Green staining method; how it was run: as §5
Plasmodium falciparum [19] = test: Antiplasmodial activity against […] Plasmodium falciparum NF54 late gametocytes transfected with GFP-Luc […] at 1 uM incubated for 48 hrs by microscopy based luciferase reporter gene assay relative to control; format: functional; how it was run: as §6
[20] = Volume of distribution in Balb/c mouse at 3 mg/kg, iv measured up to 24 hrs by LC-MS/MS analysis; format: ADME, organism-based; settings: in vivo; how it was run: as §4
Hemozoin = test: Inhibition of Beta-hematin in early ring stage Plasmodium falciparum parasitized red blood cells assessed as hemozoin formation formation after 32 hrs by Giemsa staining based haemocytometric counting method

CCNCc1cc(Cl)cc(Nc2nc3cc(F)c(F)cc3n2Cc2ccc(C(F)(F)F)cc2)c1O
remaining at 0.5 h, 1 µM [1]: > 99%
remaining at 0.5 h, 1 µM [2]: 86%
solubility kinetic at 24 h [3]: < 5 µM
IC50 (Plasmodium falciparum [4]): 190 nM
half-life [5]: 8.3 h
remaining at 0.5 h, 1 µM [6]: 98%
selectivity ratio at 72 h [7]: > 263
Vd [8]: 5.8 L/kg
inhibition [9]: Active
inhibition [10]: inactive
bioavailability [11]: 24%
inhibition [12]: Active
IC50 (CHO): > 50000 nM
IC50 (Plasmodium falciparum [13]): > 5000 nM
AUCt [14]: 321 µmol·min/L
Tmax [15]: 2.8 h
inhibition at 5 µM (Plasmodium falciparum [16]): 0%
IC50 (Plasmodium falciparum [17]): 80 nM
inhibition [18]: Active
inhibition at 1 µM (Plasmodium falciparum [19]): 0%
Vd [20]: 6.9 L/kg
Activity (Hemozoin): inactive
